Experimental data from ChEMBL document CHEMBL4425145, “Discovery of New Anti-Schistosomal Hits by Integration of QSAR-Based Virtual Screening and High Content Screening” (J Med Chem, 2016).
Active and inactive are the calls of the source. The rule behind the calls is not given here.

How the values were obtained:
[1] = biological target: T1, Thioredoxin glutathione reductase (Schistosoma mansoni, UniProt Q962Y6); assay: Inhibition of Schistosoma mansoni TGR
T1 sequence (Q962Y6 whole entry): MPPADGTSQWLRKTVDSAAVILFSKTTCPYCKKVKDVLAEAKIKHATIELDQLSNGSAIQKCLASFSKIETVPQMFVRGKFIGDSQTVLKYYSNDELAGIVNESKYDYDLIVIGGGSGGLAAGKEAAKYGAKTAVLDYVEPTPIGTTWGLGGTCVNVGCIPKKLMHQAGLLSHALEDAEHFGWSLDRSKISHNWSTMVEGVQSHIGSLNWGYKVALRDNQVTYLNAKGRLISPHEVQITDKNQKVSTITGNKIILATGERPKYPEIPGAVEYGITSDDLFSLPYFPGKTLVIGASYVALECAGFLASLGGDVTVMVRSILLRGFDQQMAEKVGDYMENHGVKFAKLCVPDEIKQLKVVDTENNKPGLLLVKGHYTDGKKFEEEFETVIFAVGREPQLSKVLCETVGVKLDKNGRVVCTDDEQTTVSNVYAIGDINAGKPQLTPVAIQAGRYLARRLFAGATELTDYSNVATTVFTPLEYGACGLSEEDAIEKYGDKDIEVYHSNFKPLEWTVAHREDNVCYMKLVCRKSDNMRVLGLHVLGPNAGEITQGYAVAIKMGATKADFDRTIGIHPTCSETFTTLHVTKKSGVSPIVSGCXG

Schistosoma mansoni [2] = assay: Antischistosomal activity against adult male Schistosoma mansoni BH assessed as inhibition of parasite motility after 72 hrs by HCS microscopic analysis; type: functional, organism-based
Procedure, shortened: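 Adult worms perfused from portal hepatic and mesenteric veins of Swiss mice 42–49 days after percutaneous infection with 150 ± 10 cercariae; males placed singly in wells in DMEM with 10% fetal calf serum, 2 mM L-glutamine, penicillin and streptomycin; held overnight at 37 °C, 5% CO2. Exposed to 0.10–100 μM, DMSO 0.1% control. Image-based motility (overlap index) read at 72 h; EC50 from dose-response.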

[3] = Cytotoxicity against human WSS1 cells assessed as reduction in cell viability after 48 hrs by resazurin assay; type: cell-based
Procedure, shortened: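 Human kidney WSS-1 epithelial cells grown in DMEM (4.5 g/L glucose, 10% FBS, gentamicin) and seeded at 5×10^4 cells/mL. Dosed 20 h later at 0.2–400 μM for 48 h at 37 °C, 5% CO2. Resazurin (final 0.01 mg/mL) added 4 h before the end; resorufin fluorescence read at ex 560/em 590 nm. Viability taken relative to DMSO (0.2–0.8%); CC50 from a four-parameter logistic fit.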

Schistosoma mansoni [4] = assay: Antischistosomal activity against Schistosoma mansoni BH schistosomula assessed as inhibition of parasite motility after 48 hrs by HCS microscopic analysis; type: functional, organism-based
Procedure, shortened: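 Schistosomula obtained from cercariae by vortex tail shedding (5 min), held overnight in Medium 169 under 5% CO2 at 120 per well. Dosed at 0.31–20 μM against DMSO 0.625% for 48 h. Motility taken by automated bright-field imaging as average object displacement, adjusted to DMSO control wells. EC50 from a four-parameter logistic fit.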

Schistosoma mansoni [5] = assay: Antischistosomal activity against adult female Schistosoma mansoni BH assessed as inhibition of parasite motility up to 72 hrs by HCS microscopic analysis; type: functional, organism-based
Procedure, shortened: (§1)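 Adult worms perfused from portal hepatic and mesenteric veins of Swiss mice 42–49 days after percutaneous infection with 150 ± 10 cercariae. Worms held singly in DMEM with 10% FCS and 2 mM L-glutamine overnight at 37 °C, 5% CO2. Exposed to 0.10–100 μM against 0.1% DMSO, imaged at 0, 24, 48 and 72 h. Motility from image-overlap AdjustedRandIndex; EC50 from dose-response curves.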

Schistosoma mansoni [6] = assay: Antischistosomal activity against Schistosoma mansoni BH schistosomula assessed as morphological changes at 20 uM after 48 hrs by HCS microscopic analysis; type: functional, organism-based
Procedure, shortened: (§2)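 Cercariae vortexed at maximum speed for 5 min to shed tails and transform to schistosomula. Larvae resuspended in Medium 169 at 120 per well and held overnight under 5% CO2 before dosing. Exposed 48 h at 20 μM, vehicle DMSO 0.625%. Automated bright-field HCS imaging; Bayesian phenotype and motility scores adjusted to DMSO control wells on each plate.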

Papain = biological target: T2, Papain (Carica papaya, UniProt P00784); assay: Inhibition of papaya papain using Z-FR-AMC fluorogenic peptide substrate preincubated for 5 mins followed by substrate addition
T2 sequence (P00784 whole entry): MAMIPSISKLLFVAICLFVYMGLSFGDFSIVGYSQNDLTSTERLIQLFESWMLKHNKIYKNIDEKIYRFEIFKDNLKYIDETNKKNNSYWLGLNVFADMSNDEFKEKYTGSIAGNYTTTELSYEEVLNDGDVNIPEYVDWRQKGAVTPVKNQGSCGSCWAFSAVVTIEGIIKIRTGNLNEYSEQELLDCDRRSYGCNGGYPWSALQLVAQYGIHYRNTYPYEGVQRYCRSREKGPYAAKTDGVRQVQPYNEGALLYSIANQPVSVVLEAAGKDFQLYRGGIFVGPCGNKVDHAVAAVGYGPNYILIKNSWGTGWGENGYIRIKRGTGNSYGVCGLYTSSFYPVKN
Procedure, shortened: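 Papain (5 μg/mL) in 100 mM sodium acetate, pH 3.5, at 37 °C. Pre-incubated 5 min with compound at 20 and 100 μM, then reaction started with 50 μM Z-FR-AMC fluorogenic substrate. E-64 used as positive control.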

Schistosoma mansoni [7] = assay: Antischistosomal activity against Schistosoma mansoni BH schistosomula assessed as inhibition of parasite motility at 20 uM after 48 hrs by HCS microscopic analysis; type: functional, organism-based; procedure, shortened: as §2
Schistosoma mansoni [8] = assay: Antischistosomal activity against adult male Schistosoma mansoni BH assessed as inhibition of parasite motility up to 72 hrs by HCS microscopic analysis; type: functional, organism-based; procedure, shortened: as §1
Schistosoma mansoni [9] = assay: Antischistosomal activity against adult male Schistosoma mansoni BH assessed as inhibition of parasite motility at 20 to 100 uM after 48 to 72 hrs in presence of 0.01% triton X-100 by colloidal aggregation assay; type: functional, organism-based
Procedure, shortened: (§3)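 Perfused adult worms held singly in complete DMEM at 37 °C, 5% CO2. Incubated with compound at 20 and 100 μM, with or without Triton X-100 (0.01%). HCS motility measured at 48 and 72 h, and activity with detergent compared with activity without it.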

Schistosoma mansoni [10] = assay: Antischistosomal activity against adult female Schistosoma mansoni BH assessed as inhibition of parasite motility at 20 to 100 uM after 48 to 72 hrs in absence of 0.01% triton X-100 by colloidal aggregation assay; type: functional, organism-based; procedure, shortened: as §3
Schistosoma mansoni [11] = assay: Antischistosomal activity against adult female Schistosoma mansoni BH assessed as inhibition of parasite motility at 20 to 100 uM after 48 to 72 hrs in presence of 0.01% triton X-100 by colloidal aggregation assay; type: functional, organism-based; procedure, shortened: as §3
Schistosoma mansoni [12] = assay: Antischistosomal activity against adult male Schistosoma mansoni BH assessed as inhibition of parasite motility at 20 to 100 uM after 48 to 72 hrs in absence of 0.01% triton X-100 by colloidal aggregation assay; type: functional, organism-based; procedure, shortened: as §3
Schistosoma mansoni [13] = assay: Antischistosomal activity against Schistosoma mansoni BH schistosomula assessed as rounding appearance of schistosomula at 20 uM after 48 hrs by HCS microscopic analysis; type: functional, organism-based; procedure, shortened: as §2
Schistosoma mansoni [14] = assay: Antischistosomal activity against Schistosoma mansoni BH schistosomula assessed as darkening of schistosomula at 20 uM after 48 hrs by HCS microscopic analysis; type: functional, organism-based; procedure, shortened: as §2
Schistosoma mansoni [15] = assay: Antischistosomal activity against Schistosoma mansoni BH schistosomula assessed as multiple vacuole appearance at 20 uM after 48 hrs by HCS microscopic analysis; type: functional, organism-based; procedure, shortened: as §2

SMILES | IC50 [1] [µM] | EC50 (Schistosoma mansoni [2]) [µM] | CC50 [3] [µM] | EC50 (Schistosoma mansoni [4]) [µM] | EC50 (Schistosoma mansoni [5]) [µM] | Activity (Schistosoma mansoni [6]) | IC50 (Papain) [µM] | motility inhibition activity call (Schistosoma mansoni [7]) | EC50 (Schistosoma mansoni [8]) [µM] | inhibition (Schistosoma mansoni [9]) | inhibition (Schistosoma mansoni [10]) | inhibition (Schistosoma mansoni [11]) | inhibition (Schistosoma mansoni [12]) | Activity (Schistosoma mansoni [13]) | Activity (Schistosoma mansoni [14]) | Activity (Schistosoma mansoni [15])
O=C(CSc1ccccn1)Nc1nonc1[N+](=O)[O-] | 7.08 |  |  |  |  |  |  |  |  |  |  |  |  |  |  | 
O=C(C1CCCCC1)N1CC(=O)N2CCc3ccccc3C2C1 (stereo not drawn) [PRAZIQUANTEL] |  | 0.22 | > 400 | 1.9 | 0.64 |  |  |  |  |  |  |  |  |  |  | 
O=C1CC(Sc2nnc[nH]2)C(=O)N1c1ccc(I)cc1 (stereo not drawn) |  |  | 133 | > 20 | 17.9 | Active | > 100 | Active | 10.2 |  |  |  |  |  |  | 
COc1ccc(/C=C/[N+](=O)[O-])cc1OC |  |  | 17.5 | > 20 | 5.77 | Active | > 100 | Active | 29.8 | Active | Active | Active | Active |  |  | 
COc1ccc(C(=O)c2no[n+]([O-])c2C(=O)c2ccc(OC)cc2)cc1 | 0.1 |  |  |  |  |  |  |  |  |  |  |  |  |  |  | 
Cc1noc(/C=C/c2ccccn2)c1[N+](=O)[O-] |  |  | 16.4 | 3.23 | 5.68 | Active | > 100 | Active | 6.43 | Active | Active | Active | Active | Active | Active | Active
CC(=O)c1ccc(NCCC(=O)c2cccs2)cc1 |  |  |  | > 20 |  | Active |  | Active |  |  |  |  |  |  |  | 
O=S(=O)(Cc1ccccc1)c1nc2ccccc2s1 |  |  | 28.5 | 2.62 | 4.91 | Active | > 100 | Active | 21.1 | Active | Active | Active | Active | Active | Active | Active
N#Cc1cn(-c2ccccc2)nc1-c1ccco1 |  |  |  | > 20 |  | Active |  | Active |  |  |  |  |  |  |  | 
